This is an account of results in ChEMBL document CHEMBL1141608, “Azaterphenyl diamidines as antileishmanial agents” (Bioorg Med Chem Lett, 2008).

Data set [1] concerns Leishmania donovani. Description: Antileishmanial activity against Leishmania donovani axenic amastigotes. Type of data set: functional, organism-based. The procedure, abridged:
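Axenic L. donovani amastigotes; IC50 is the mean of at least two independent assays.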

The subject of data set [2] is L6. Description: Cytotoxicity against rat L6 cells. Type of data set: cell-based.
Data set [3] in a line: Binding affinity to poly(dA-dT)2 assessed as melting temperature.
Data set [4] deals with Leishmania amazonensis. Description: Antileishmanial activity against Leishmania amazonensis in mouse J774 cells.
The test system of data set [5] is Leishmania donovani. The data set can be described thus: Induction of mitochondrial dilation in Leishmania donovani axenic amastigotes at […] after 24 hrs. Type of data set: functional, organism-based.
Data set [6] has as its system Leishmania donovani. The data set can be described thus: Induction of kinetoplast disintegration in Leishmania donovani axenic amastigotes at […] after 24 hrs. Type of data set: functional, organism-based.
Data set [7] has as its system J774. Description: Cytotoxicity against mouse J774 cells. Type of data set: cell-based.
The test system of data set [8] is Leishmania amazonensis. The data set can be described thus: Antileishmanial activity against Leishmania amazonensis in mouse J774 cells at <5 uM.

The source made the active and inactive calls. The calls are words filed in the database; no cut-off is given here. Bounds are passed on as bounds.

`N=C(N)c1ccc(-c2ccc(-c3ccc(C(=N)N)cc3)nn2)cc1`: the IC50 is 720 nM in data set [1] and 31 µM in data set [2].
Turning to `N=C(N)c1ccc(-c2ccc(-c3ccc(C(=N)N)cc3)c(F)c2)cc1`, the ΔTm in data set [3] was 15.1 °C. The IC50 in data set [1] was 340 nM; in data set [2] it was 6.4 µM.
In the case of `N=C(N)c1ccc(-c2cnc(-c3ccc(C(=N)N)cc3)cn2)cc1`, the figures for the IC50 in data set [1] and in data set [2] were 560 nM and 43 µM, respectively.
`N=C(N)c1cnc(-c2ccc(-c3cnc(C(=N)N)cn3)cc2)cn1` showed an IC50 in data set [2] of 47 µM.
Turning to `N=C(N)c1ccc(-c2ccc(-c3cnc(C(=N)N)nc3)cn2)cc1`, the IC50 in data set [1] was 2600 nM; in data set [2] it was 6.4 µM.
As to `N=C(N)c1ccc(-c2ccc(-c3cnc(C(=N)N)nc3)cc2)cc1`, the figures for the concentration for half-maximal inhibition (IC50) in data set [1] and in data set [2] were 200 nM and 4.7 µM, respectively.
For the molecule `N=C(N)c1ncc(-c2ccc(-c3cnc(C(=N)N)nc3)cc2)cn1`, the IC50 in data set [1] was 1700 nM; in data set [2], 2.2 µM.
For `N=C(N)c1ccc(-c2cnc(-c3ccc(C(=N)N)cc3)nc2)cc1` the same measures were 1100 nM and 41 µM.
For the molecule `N=C(N)c1ccc(-c2ccc(-c3ccc(C(=N)N)cn3)cn2)cc1`, the IC50 came out at 6800 nM in data set [1] and 28 µM in data set [2].
In the case of `C[C@@H]1[C@H](O)[C@@H](C)/C=C/C=C/C=C/C=C/C=C/C=C/C=C/[C@H](O[C@@H]2O[C@H](C)[C@@H](O)[C@H](N)[C@@H]2O)C[C@@H]2O[C@](O)(C[C@@H](O)C[C@@H](O)[C@H](O)CC[C@@H](O)C[C@@H](O)CC(=O)O[C@H]1C)C[C@H](O)[C@H]2C(=O)O` (stereo in doubt) [AMPHOTERICIN B], in data set [4], the IC50 worked out at 46 nM.
Take `N=C(N)c1ccc(-c2ccc(-c3ccc(C(=N)N)nc3)cn2)cc1`: the values for the IC50 in data set [1] and in data set [2] were 510 nM and 20 µM, respectively.
Take `N=C(N)c1ccc(-c2cnc(-c3ccc(C(=N)N)nc3)nc2)cn1`: the thermal shift (ΔTm) in data set [3] was 6.8 °C. For the same molecule, the IC50 worked out at 1800 nM in data set [1] and 5.3 µM in data set [2].
Take `N=C(N)c1ccc(-c2ccc(-c3ccc(C(=N)N)cc3)nc2)cc1`: the IC50 came out at 820 nM in data set [1] and 50 µM in data set [2].
In the case of `N=C(N)c1ccc(-c2ccc(-c3ccc(C(=N)N)cc3)cc2)cc1`, the outcome in data set [5] and in data set [6] was Active. For the same molecule, the Activity entry in data set [7] was “Toxic”. In addition, in data set [8], the outcome was inactive. Further, the IC50 was 270 nM in data set [1] and 22 µM in data set [2].
Take `N=C(N)c1ccc(-c2ccc(-c3ccc(C(=N)N)cn3)cc2)cc1`: the IC50 is 1400 nM in data set [1] and 27 µM in data set [2].
Consider `N=C(N)c1ccc(-c2ccc(-c3ccc(C(=N)N)cn3)cc2)nc1`, for which the half-inhibitory concentration (IC50) in data set [1] was greater than 100000 nM.
With `N=C(N)c1ccc(-c2ccc(-c3ccc(C(=N)N)nc3)cc2)cn1`, the Activity entry in data set [7] is “Toxic”. For the same molecule, the result in data set [8] was inactive. Also, the IC50 was 63 nM in data set [1] and 1.2 µM in data set [2].
Turning to `N=C(N)c1ccc(-c2ccc(-c3ccc(C(=N)N)nc3)cc2)cc1`, the figures for the IC50 in data set [1] and in data set [2] were 84 nM and 2.8 µM, respectively.
For `N=C(N)c1ccc(-c2ccc(-c3cnc(C(=N)N)cn3)cn2)cc1`, the IC50 in data set [1] came out at 16000 nM; in data set [2], 93 µM.

As usually defined, the IC50 is the point on the concentration scale where inhibition reaches its midpoint. Low values mean higher potency, high ones lower potency. The term ΔTm denotes the shift of the melting midpoint relative to a reference.
